Legend:
[1] = target: T1, Bromodomain testis-specific protein (Homo sapiens, UniProt Q58F21); assay: Binding affinity to 5FW-labeled BRDT bromodomain 1 W50 residue (unknown origin) expressed in Escherichia coli BL21(DE3) by PrOF NMR spectroscopic analysis
Procedure, shortened: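 5FW-BrdT(1) at 40–50 μM in 50 mM Tris, 100 mM NaCl, 3 mM DTT, pH 7.4, 5% D2O. The pocket Trp resonance is followed for broadening and for a new upfield peak as ligand is titrated.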

[2] = target: T1, Bromodomain testis-specific protein; assay: Binding affinity to 5FW-labeled BRDT bromodomain 1 residue (unknown origin) expressed in Escherichia coli BL21(DE3) by PrOF NMR spectroscopic analysis
[3] = target: Bromodomain-containing protein 4 (Homo sapiens, UniProt O60885); assay: Binding affinity to 5FW-labeled BRD4 bromodomain 1 (unknown origin) expressed in Escherichia coli BL21(DE3) by PrOF NMR spectroscopic analysis
Procedure, shortened: (§1)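 BrdT samples also contain 3 mM DTT. Spectra recorded with compound present and absent at 500 MHz, 90° flip angle, 0.7 s relaxation delay, 0.1 s acquisition, 500 transients. The read-out is broadening or shift of the binding-pocket Trp resonance.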

[4] = target: Nucleosome-remodeling factor subunit BPTF (Homo sapiens, UniProt Q12830); assay: Binding affinity to 5FW-labeled BPTF (unknown origin) by PrOF NMR spectroscopic analysis; procedure, shortened: as §1

Kd [1]: 1.5 mM | Kd [2]: 1.5 mM | Kd [3]: 0.66 mM | Kd [4]: 6.8 mM
Structure (SMILES): CCn1c(N)cc(=O)[nH]c1=O

Reference: ChEMBL document CHEMBL4014334, “BET Bromodomain Inhibitors with One-Step Synthesis Discovered from Virtual Screen” (J Med Chem, 2017)
